Test system in the first assay: not listed separately
The assay can be described thus: Inhibition of Trypanosoma brucei GSK3 using biotinylated GSP2 substrate by flashplate assay.
Settings: not given
The procedure, abridged:
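Radiometric Flashplate assay: 2.5 nM TbGSK3 short, 1 μM biotinylated GSP2, 1 μM ATP plus [γ-33P]-ATP. 10-point titration 30 μM to 0.3 nM final, 1% DMSO. IC50 averaged over two or more experiments; standard GW8510 used for reproducibility (MSR).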
`CO[C@H]1CC[C@H](NC(=O)c2n[nH]cc2NC(=O)Cc2c(Cl)cccc2Cl)CC1` gave an IC50 of 230 nM.

`CO[C@H]1CC[C@H](NC(=O)c2n[nH]cc2NC(=O)Cc2ccccc2F)CC1` yielded an IC50 of 390 nM. This IC50 is about 1.7-fold higher than that of the compound before.

`CO[C@H]1CC[C@H](NC(=O)c2n[nH]cc2NC(=O)c2ccc(N3CCN(C)CC3)cc2)CC1` showed an IC50 of 70 nM.

Regarding `CO[C@H]1CC[C@H](NC(=O)c2n[nH]cc2NC(=O)c2cc3ccccn3n2)CC1`, the 50% inhibitory concentration (IC50) came to 63 nM.

Regarding `COc1cccc(OC)c1C(=O)Nc1c[nH]nc1C(=O)Nc1ccccn1`, half-maximal inhibition (IC50) required 320 nM. Compared with the last compound, the IC50 is about 5.1-fold higher.

`CO[C@H]1CC[C@H](NC(=O)c2n[nH]cc2NC(=O)c2ccc(N3CCCC3)cc2)CC1` registered an IC50 of 19 nM.

Consider `CO[C@H]1CC[C@H](NC(=O)c2n[nH]cc2NC(=O)c2ccccc2Nc2cccc(C)c2C)CC1`, for which the IC50 is 66 nM. This IC50 lies about 3.5-fold higher than the previous one.

`COc1cccc(OC)c1C(=O)Nc1c[nH]nc1C(=O)NCC1CCCCC1` showed an IC50 of 1 nM.

`COc1ccccc1C(=O)Nc1c[nH]nc1C(=O)N[C@H]1CC[C@H](OC)CC1`: half-maximal inhibition (IC50) required 4 nM.

The compound `CO[C@H]1CC[C@H](NC(=O)c2n[nH]cc2NC(=O)c2cc3ccccc3o2)CC1` yielded an IC50 of 13 nM.

Regarding `CO[C@H]1CC[C@H](NC(=O)c2n[nH]cc2NC(=O)c2cc(F)cc(F)c2)CC1`, the IC50 was 24 nM.

For `CO[C@H]1CC[C@H](NC(=O)c2n[nH]cc2NC(=O)c2ccc(F)cc2F)CC1`, the IC50 came out at 53 nM.

The next assay has as its target Glycogen synthase kinase-3 (Homo sapiens, UniProt P49840+P49841). Description: Inhibition of human GSK3 using biotinylated GSP2 substrate by flashplate assay. In kind it is protein assay.
Settings: not given
Compound `CO[C@H]1CC[C@H](NC(=O)c2n[nH]cc2NC(=O)Cc2c(Cl)cccc2Cl)CC1` registered an IC50 of 200 nM.

Turning to `CO[C@H]1CC[C@H](NC(=O)c2n[nH]cc2NC(=O)Cc2ccccc2F)CC1`, the IC50 came to 140 nM.

The compound `CO[C@H]1CC[C@H](NC(=O)c2n[nH]cc2NC(=O)c2ccc(N3CCN(C)CC3)cc2)CC1` came in with an IC50 of under 5 nM.

In turn, `CO[C@H]1CC[C@H](NC(=O)c2n[nH]cc2NC(=O)c2cc3ccccn3n2)CC1` had an IC50 of under 5 nM.

For the compound `COc1cccc(OC)c1C(=O)Nc1c[nH]nc1C(=O)Nc1ccccn1`, the IC50 was found to be 940 nM.

With `CO[C@H]1CC[C@H](NC(=O)c2n[nH]cc2NC(=O)c2ccc(N3CCCC3)cc2)CC1`, the IC50 is under 5 nM.

For `CO[C@H]1CC[C@H](NC(=O)c2n[nH]cc2NC(=O)c2ccccc2Nc2cccc(C)c2C)CC1`, the IC50 stood at 30 nM.

The compound `COc1ccccc1C(=O)Nc1c[nH]nc1C(=O)N[C@H]1CC[C@H](OC)CC1` displayed an IC50 of under 13 nM.

With `CO[C@H]1CC[C@H](NC(=O)c2n[nH]cc2NC(=O)c2cc3ccccc3o2)CC1`, the IC50 is under 5 nM.

As to `CO[C@H]1CC[C@H](NC(=O)c2n[nH]cc2NC(=O)c2cc(F)cc(F)c2)CC1`, the IC50 is under 5 nM.

In turn, `CO[C@H]1CC[C@H](NC(=O)c2n[nH]cc2NC(=O)c2ccc(F)cc2F)CC1` had an IC50 of under 5 nM.

Test system in the next assay: not listed separately
Description: Selectivity ratio, ratio of IC50 for human GSK3 to IC50 Trypanosoma brucei GSK3.
Settings: not given
For `CO[C@H]1CC[C@H](NC(=O)c2n[nH]cc2NC(=O)Cc2c(Cl)cccc2Cl)CC1`, the Ratio IC50 was determined as 0.87.

Turning to `CO[C@H]1CC[C@H](NC(=O)c2n[nH]cc2NC(=O)Cc2ccccc2F)CC1`, the Ratio IC50 was found to be 0.35.

Take `COc1cccc(OC)c1C(=O)Nc1c[nH]nc1C(=O)Nc1ccccn1`: the Ratio IC50 stood at 2.9.

For `CO[C@H]1CC[C@H](NC(=O)c2n[nH]cc2NC(=O)c2ccccc2Nc2cccc(C)c2C)CC1`, the Ratio IC50 is 0.45.

Another assay has as its target CDK2/Cyclin A2 (Homo sapiens, UniProt P24941). The assay can be described thus: Inhibition of human CDK2/cyclin A using Biotin-C6-PKTPKKAKKL substrate.
Settings: not given
In kind it is protein-complex assay.
`CO[C@H]1CC[C@H](NC(=O)c2n[nH]cc2NC(=O)Cc2c(Cl)cccc2Cl)CC1`: inhibition was half-maximal at 290 nM (IC50).

The compound `CO[C@H]1CC[C@H](NC(=O)c2n[nH]cc2NC(=O)Cc2ccccc2F)CC1` displayed an IC50 of 820 nM.

With `CO[C@H]1CC[C@H](NC(=O)c2n[nH]cc2NC(=O)c2ccc(N3CCN(C)CC3)cc2)CC1`, the IC50 came out at 1000 nM.

Compound `CO[C@H]1CC[C@H](NC(=O)c2n[nH]cc2NC(=O)c2cc3ccccn3n2)CC1` registered an IC50 of 42 nM.

Compound `COc1cccc(OC)c1C(=O)Nc1c[nH]nc1C(=O)Nc1ccccn1` gave an IC50 of over 10000 nM.

In the case of `CO[C@H]1CC[C@H](NC(=O)c2n[nH]cc2NC(=O)c2ccc(N3CCCC3)cc2)CC1`, the IC50 was 130 nM.

As for `COc1ccccc1C(=O)Nc1c[nH]nc1C(=O)N[C@H]1CC[C@H](OC)CC1`, half-maximal inhibition (IC50) was put at 100 nM. This IC50 and that of the compound before are within 1.5-fold of each other.

In the case of `CO[C@H]1CC[C@H](NC(=O)c2n[nH]cc2NC(=O)c2cc(F)cc(F)c2)CC1`, the IC50 worked out at 83 nM. The IC50 values of the last two compounds are within 1.5-fold of each other.

As for `CO[C@H]1CC[C@H](NC(=O)c2n[nH]cc2NC(=O)c2ccc(F)cc2F)CC1`, half-maximal inhibition (IC50) was put at 220 nM. This IC50 lies about 2.7-fold higher than the previous one.

Test system in another assay: not listed separately
The assay can be described thus: Selectivity ratio, ratio of IC50 for human CDK2/cyclin A to IC50 for Trypanosoma brucei GSK3.
Settings: not given
Take `CO[C@H]1CC[C@H](NC(=O)c2n[nH]cc2NC(=O)Cc2c(Cl)cccc2Cl)CC1`: the Ratio IC50 turned out to be 1.3.

In the case of `CO[C@H]1CC[C@H](NC(=O)c2n[nH]cc2NC(=O)Cc2ccccc2F)CC1`, the Ratio IC50 worked out at 2.1.

Turning to `CO[C@H]1CC[C@H](NC(=O)c2n[nH]cc2NC(=O)c2ccc(N3CCN(C)CC3)cc2)CC1`, the Ratio IC50 was 14.

On to `CO[C@H]1CC[C@H](NC(=O)c2n[nH]cc2NC(=O)c2cc3ccccn3n2)CC1`, for which the Ratio IC50 was found to be 0.67.

In the case of `COc1cccc(OC)c1C(=O)Nc1c[nH]nc1C(=O)Nc1ccccn1`, the Ratio IC50 was over 31.

As for `CO[C@H]1CC[C@H](NC(=O)c2n[nH]cc2NC(=O)c2ccc(N3CCCC3)cc2)CC1`, the Ratio IC50 came out at 6.8.

For the compound `COc1ccccc1C(=O)Nc1c[nH]nc1C(=O)N[C@H]1CC[C@H](OC)CC1`, the Ratio IC50 was 25.

Turning to `CO[C@H]1CC[C@H](NC(=O)c2n[nH]cc2NC(=O)c2cc(F)cc(F)c2)CC1`, the Ratio IC50 was found to be 3.5.

Take `CO[C@H]1CC[C@H](NC(=O)c2n[nH]cc2NC(=O)c2ccc(F)cc2F)CC1`: the Ratio IC50 is 4.2.

The next assay has as its system Trypanosoma brucei brucei. Description: Trypanocidal activity against bloodstream stage of Trypanosoma brucei brucei assessed as inhibition of proliferation after 72 hrs. In kind it is functional, organism-based.
Settings: not given
An outline of the steps:
(§1)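 Resazurin viability assay: 2 × 10³ cells/well (MRC5 in MEM + 10% FBS; bloodstream-form T. b. brucei in appropriate medium), compounds 50 μM to 0.5 nM, 37 °C, 5% CO₂ for 69 h, then resazurin 50 μM final for further 4 h; fluorescence read. Concentration giving 50% growth inhibition over 72 h; average of two or more experiments.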
For the compound `CO[C@H]1CC[C@H](NC(=O)c2n[nH]cc2NC(=O)Cc2c(Cl)cccc2Cl)CC1`, the EC50 was determined as 7300 nM.

In the case of `CO[C@H]1CC[C@H](NC(=O)c2n[nH]cc2NC(=O)Cc2ccccc2F)CC1`, the EC50 came out at 23000 nM.

On to `CO[C@H]1CC[C@H](NC(=O)c2n[nH]cc2NC(=O)c2ccc(N3CCN(C)CC3)cc2)CC1`, for which the EC50 amounted to 2000 nM.

As for `CO[C@H]1CC[C@H](NC(=O)c2n[nH]cc2NC(=O)c2cc3ccccn3n2)CC1`, the EC50 came to 1900 nM.

Regarding `COc1cccc(OC)c1C(=O)Nc1c[nH]nc1C(=O)Nc1ccccn1`, the EC50 is over 50000 nM.

On to `CO[C@H]1CC[C@H](NC(=O)c2n[nH]cc2NC(=O)c2ccc(N3CCCC3)cc2)CC1`, for which the 50% effective concentration (EC50) was found to be 2700 nM.

As for `CO[C@H]1CC[C@H](NC(=O)c2n[nH]cc2NC(=O)c2ccccc2Nc2cccc(C)c2C)CC1`, the EC50 stood at 5800 nM.

Regarding `COc1cccc(OC)c1C(=O)Nc1c[nH]nc1C(=O)NCC1CCCCC1`, the EC50 turned out to be 7700 nM.

Regarding `COc1ccccc1C(=O)Nc1c[nH]nc1C(=O)N[C@H]1CC[C@H](OC)CC1`, the EC50 amounted to 900 nM.

For the compound `CO[C@H]1CC[C@H](NC(=O)c2n[nH]cc2NC(=O)c2cc3ccccc3o2)CC1`, the EC50 was determined as 1200 nM.

For the compound `CO[C@H]1CC[C@H](NC(=O)c2n[nH]cc2NC(=O)c2cc(F)cc(F)c2)CC1`, the EC50 was determined as 2600 nM.

On to `CO[C@H]1CC[C@H](NC(=O)c2n[nH]cc2NC(=O)c2ccc(F)cc2F)CC1`, for which the EC50 came to 3800 nM.

In a further assay the test system is MRC5. The assay can be described thus: Cytotoxicity against human MRC5 cells assessed as growth inhibition after 72 hrs. The class given is cell-based. The following applies: MRC5, 72 h. An outline of the steps:
as §1
For `CO[C@H]1CC[C@H](NC(=O)c2n[nH]cc2NC(=O)Cc2c(Cl)cccc2Cl)CC1`, the EC50 was 3100 nM.

As for `CO[C@H]1CC[C@H](NC(=O)c2n[nH]cc2NC(=O)Cc2ccccc2F)CC1`, the EC50 is over 50000 nM.

For the compound `CO[C@H]1CC[C@H](NC(=O)c2n[nH]cc2NC(=O)c2ccc(N3CCN(C)CC3)cc2)CC1`, the EC50 stood at 20000 nM.

As for `CO[C@H]1CC[C@H](NC(=O)c2n[nH]cc2NC(=O)c2cc3ccccn3n2)CC1`, the EC50 worked out at 1000 nM.

`COc1cccc(OC)c1C(=O)Nc1c[nH]nc1C(=O)Nc1ccccn1`: the EC50 was over 50000 nM.

Take `CO[C@H]1CC[C@H](NC(=O)c2n[nH]cc2NC(=O)c2ccc(N3CCCC3)cc2)CC1`: the EC50 was over 50000 nM.

For `CO[C@H]1CC[C@H](NC(=O)c2n[nH]cc2NC(=O)c2ccccc2Nc2cccc(C)c2C)CC1`, the EC50 worked out at 16000 nM.

In the case of `COc1cccc(OC)c1C(=O)Nc1c[nH]nc1C(=O)NCC1CCCCC1`, the EC50 was over 50000 nM.

In the case of `COc1ccccc1C(=O)Nc1c[nH]nc1C(=O)N[C@H]1CC[C@H](OC)CC1`, the EC50 was found to be 1500 nM.

For `CO[C@H]1CC[C@H](NC(=O)c2n[nH]cc2NC(=O)c2cc3ccccc3o2)CC1`, the EC50 turned out to be 800 nM.

Turning to `CO[C@H]1CC[C@H](NC(=O)c2n[nH]cc2NC(=O)c2cc(F)cc(F)c2)CC1`, the EC50 is 600 nM.

Regarding `CO[C@H]1CC[C@H](NC(=O)c2n[nH]cc2NC(=O)c2ccc(F)cc2F)CC1`, the EC50 is 11000 nM.

The IC50 is the midpoint of a concentration-inhibition curve. A high value points to weaker potency. One may read the EC50 as the concentration that produces a half-maximal response.

The record behind these values is ChEMBL document CHEMBL3352013, “The design and synthesis of potent and selective inhibitors of Trypanosoma brucei glycogen synthase kinase 3 for the treatment of human african trypanosomiasis” (J Med Chem, 2014).
